Source: PubChem (Johns Hopkins Ion Channel Center)
hERG rescue – compounds protecting human hERG from proarrhythmic drug block | activation (rescue from dofetilide block), less the hit threshold, % at 10 µM | Q12809 | CHO-hERG, FluxOR thallium flux, dofetilide IC70 present | AID 1511 | 310,000 tested, 0.51% active;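 active = activation above the mean of controls blocked by dofetilide plus 5 SD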;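 also: thallium influx through hERG after potassium depolarization seen as dye fluorescence rise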
KCNQ1 act – potentiates or activates the human KCNQ1 potassium channel | P51787 | CHO-K1 KCNQ1, thallium flux FluxOR fluorescence; stronger effect = higher value | B-score at 10 µM | 310,000 tested, 0.35% active;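 active = fluorescence ratio B-score, a plate-corrected score, at least three library SD, with initial intensity B-score within 5 SD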
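Assay system: stable KCNQ1 CHO-K1 line; medium: assay buffer, equal DMSO in all wells; timing: 90 min dye loading and 20 min compound exposure, both at room temperature; technique: kinetic FluxOR thallium fluorescence, 10-s 1-Hz baseline, 110-s post-stimulus read; read-out basis: B score of baseline-normalized fluorescence ratio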
KCNK9 inh – human KCNK9 channel inhibition; Q9NPC2; HEK293 KCNK9, FluxOR thallium flux fluorescence; stronger effect = lower value; B-score at 10 µM; 310,000 tested, 1.2% active;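 active = ratio B-score over 3 SD below the library mean, with starting fluorescence within 5 SD of its mean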;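 also: negative B-score means less thallium flux so channel inhibition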
KCNQ1 block – blocks the human KCNQ1 potassium channel; P51787; 310,000 tested, 1.3% active; CHO-K1 KCNQ1, FluxOR thallium flux fluorescence; stronger effect = higher value; AID 2642; B-score at 10 µM;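 active = compounds whose thallium flux B-score, printed positive for inhibition, exceeds three library SD while starting fluorescence stays within three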;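 also: channel opened by potassium depolarization with thallium stimulus after 20 min compound exposure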
KCNK3 block – human KCNK3 channel inhibition, primary screen; B-score at 10 µM; CHO-KCNK3 thallium flux, FluxOR fluorescence; stronger effect = lower value; AID 602410; O14649; 340,000 tested, 0.84% active;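 active = B-score under library mean minus 4 SD, starting fluorescence ratio at most library mean plus 5 SD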;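 also: more negative B-score means stronger inhibition of thallium flux through KCNK3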
Of the large screens only hits and unclear results are named; the others gave an inactive call. An excerpt weighted towards active compounds, which were near 3.1% of everything screened.

CCOC(=O)c1c(/N=C/C2=C(O)CCCC2=O)sc2c1CCCC2	hERG rescue 5.9
CCOC(=O)COn1c(-c2cccc(Cl)c2)nc2ccc([N+](=O)[O-])cc21	KCNQ1 block 6
O=C(Nc1ccccc1)OCCCCCOC(=O)Nc1ccccc1	hERG rescue 7.7
N#Cc1ccc(-c2nc3cc(Cl)ccc3c(=O)n2O)cc1	none
CC(=O)OC1CCC2(C)C3CCC4(C)C(C(C)=O)CCC4C3CC3OC32C1 (configuration not stated)	none (no result: hERG rescue, KCNQ1 act, KCNK9 inh, KCNQ1 block)
C=CCn1c(SCC(O)Cn2c3ccccc3c3ccccc32)nnc1-c1ccco1 (configuration not stated)	KCNK9 inh -7.2
C=CCN1C(=O)CSc2ccc(C(=O)NCc3cccs3)cc21	hERG rescue 47
C=CCC(O)(CC=C)CNC(=O)C1CCC(=O)N(CCCc2ccccc2)C1 (configuration not stated)	hERG rescue 6.7
Clc1ccc(N2N=C(c3cccs3)CC2c2ccco2)cc1 (configuration not stated)	KCNQ1 block 8
O=C(NCc1ccco1)c1ccc2c(c1)N(Cc1ccc(Cl)cc1)CCS2	KCNK9 inh -6.8
Cc1cc(C)c2ccc(C)[n+]([O-])c2c1O	KCNQ1 act 8
CN(Cc1ccccc1F)c1nc(-c2cccs2)nc2ccccc12	KCNK9 inh -8, KCNQ1 block 6
Cc1cccc(NC(=O)c2n[nH]c([N+](=O)[O-])c2Br)c1C	KCNQ1 block 7
COCc1ccc(CN2CCC(C(=O)Nc3cccc(-c4cccc(Cl)c4)c3)CC2)o1	KCNQ1 block 8
CCCCCCCCC1=NCCc2c1[nH]c1ccccc21	KCNQ1 block 8
COc1ccc(C)cc1N(C(=O)c1cccc(F)c1)c1nc2ccccc2s1	none (no result: hERG rescue, KCNQ1 act, KCNK9 inh, KCNQ1 block)
C(#Cc1ccccc1)C[N+]1(CC#Cc2ccccc2)CCCCC1	none
O=c1c2cc(Br)ccc2nc(-c2ccc(Cl)cc2)n1O	hERG rescue 35, KCNQ1 act 104
CC(CCc1ccccc1)NC(=O)c1nnc(Cc2ccc(Cl)cc2)o1 (configuration not stated)	none
O=C(NCc1ccc(F)cc1)C(=O)Nc1nc(C23CC4CC(CC(C4)C2)C3)cs1	hERG rescue 4.9
CCN(CC)C(=O)c1c(Cl)nc(C)c([N+](=O)[O-])c1C	none
O=C(COC(=O)/C=C/c1ccccc1)NCc1ccccc1Cl	none
CC(C)n1cc(NC(=O)c2cc(-c3ccccc3)on2)cn1	KCNQ1 act 11
CSc1nc2sc3c(c2c(=S)[nH]1)CC(C)(C)OC3	hERG rescue 56, KCNQ1 act 82
COc1cccc(CN2CCSCC2)c1OC	none
CCCCN(C)CC(O)Cn1cc(/C=C/C(=O)c2cccs2)c2ccccc21 (configuration not stated)	KCNQ1 block 8
CCCCCCc1nc2c(=O)[nH]c3ccccc3c2o1	hERG rescue 6.2
COc1ccc(CNC(C)C23CC4CC(CC(C4)C2)C3)c(OC)c1OC (configuration not stated)	none
Cc1cc(C)cc(NC(=O)c2cc(C)n(Cc3cccs3)c2C)c1	none
CSc1nc2ccccc2n1CC(=O)Nc1cc(C(F)(F)F)ccc1N1CCOCC1	KCNK9 inh -7.8
N#Cc1ccc(NC(=O)Cn2cnc([N+](=O)[O-])c2)cc1	none
c1ccc2c(N3CCCCCC3)nc(-c3ccncc3)nc2c1	KCNK9 inh -6.6
CC1CN(C(C)C)C(=S)N(c2ccccc2)C1=O (configuration not stated)	none (no result: hERG rescue, KCNQ1 act, KCNK9 inh, KCNQ1 block)
O=C(Nc1ccc2[nH]ccc2c1)c1ccccc1	none
Cc1nc(-c2c(C(F)(F)F)noc2-c2ccc(O)cc2O)cs1	none
Cc1ccccc1C(=O)NC(=S)NCCc1ccccc1	none
O=C(CCN1CCc2ccccc2CC1)c1ccc2c(c1)OCCO2	KCNQ1 act 10
COc1cc(/C=C/C(=O)c2ccc3c(c2)OCO3)cc(Cl)c1O	KCNK9 inh -7, KCNQ1 block 6
O=C(CSc1nnc(-c2ccncc2)n1Cc1ccco1)N1c2ccccc2Sc2ccc(Cl)cc21	KCNK9 inh -6.6
CC1(C)CC2CC(C)(CN2C(=S)Nc2ccccc2)C1 (configuration not stated)	none
Cc1cccc(NC(=O)c2cccc(NC(=O)Cc3cccs3)c2)c1	KCNK9 inh -6.9
COC(=O)CN(c1nc(C)c(Br)c(OC)n1)S(=O)(=O)c1ccc(C)cc1	none
COc1ccc2cc1Oc1ccc(cc1)C[C@H]1c3c(cc(OC)c4c3Oc3c(ccc5c3[C@H](C2)N(C)CC5)O4)CCN1C	none (no result: hERG rescue, KCNQ1 act, KCNK9 inh, KCNQ1 block)
CCCCNS(=O)(=O)c1ccc2nc(SCC(=O)Nc3sccc3C#N)[nH]c2c1	KCNQ1 block 11
COc1ccc(-c2c(C)nn3c(N4CCCCCC4)cc(C)nc23)cc1OC	none
CCC(C)(CCNC(=O)Cc1ccccc1)c1ccccc1OC (configuration not stated)	none
Cc1ccc(C(=O)NC(C#N)=C(Cl)Cl)cc1	none (no result: KCNK3 block)
Cc1nc(SC(C)C(=O)c2c(N)n(C)c(=O)n(C)c2=O)c2c(C)c(C)sc2n1 (configuration not stated)	KCNQ1 act 14
CCC(C)(C)n1nnnc1C(c1ccccc1)N1CCN(Cc2ccccc2)CC1 (configuration not stated)	none
CCN(Cc1ccncc1)Cc1cn(C)nc1-c1ccc(Oc2ccccc2)cc1	KCNQ1 block 6
Cc1ccc(C)c2c1[nH]c1ccc([N+](=O)[O-])cc12	KCNQ1 block 8
O=C(CNC(=O)c1cccs1)OCC(=O)c1ccccc1Cl	none
CCOC(=O)C1(CC2CC2)CCN(Cc2cn[nH]c2-c2cccc(F)c2)CC1	none
Cc1cccc(NC(=O)c2ccc(N3CCCCC3)c([N+](=O)[O-])c2)n1	none
OCCN(CCO)c1ccc2ccccc2c1	none
COc1ccc([N+](=O)[O-])cc1/C=N/Nc1nn[nH]n1	none
O=C(CCn1c(=O)c2sccc2n(CC(=O)OCc2ccccc2)c1=O)NCc1ccccc1	hERG rescue 5.2
COc1cccc(/C=N/NC(=O)c2c(C)nc3ccc(Cl)cn23)c1O	none
COc1ccc(CNS(=O)(=O)c2ccc(F)c(C(=O)Nc3ccc(OC)cc3)c2)cc1	hERG rescue 4.8
Cc1ccc(Cl)cc1NC(=S)N(Cc1cccnc1)Cc1ccccc1Cl	KCNQ1 block 6
